Test results: ChEMBL document CHEMBL5046239, “Development of novel phenoxyalkylpiperidines as high-affinity Sigma-1 (σ1) receptor ligands with potent anti-amnesic effect” (Eur J Med Chem, 2022)
Activity calls are given as the source filed them. No cut-off for these calls is given here.

Legend:
[1] = target: T1, Sigma intracellular receptor 2 (Rattus norvegicus, UniProt Q5U3Y7); test: Displacement of [3H]DTG from sigma 2 receptor in Wistar Han rat liver membranes measured after 120 mins by scintillation counting method; type: cell membranes, Membrane
T1 sequence (Q5U3Y7 whole entry): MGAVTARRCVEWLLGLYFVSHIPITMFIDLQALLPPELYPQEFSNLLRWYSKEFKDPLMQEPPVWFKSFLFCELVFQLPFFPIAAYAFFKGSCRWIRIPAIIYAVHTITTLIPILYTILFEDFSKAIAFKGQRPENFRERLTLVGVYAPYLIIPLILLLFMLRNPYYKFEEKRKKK

[2] = target: Sigma non-opioid intracellular receptor 1 (Cavia porcellus, UniProt Q60492); test: Displacement of [3H](+)-pentazocine from sigma 1 receptor in guinea pig brain membranes measured after 120 mins by scintillation counting method; type: cell membranes, Membrane
C6 = test: Cytotoxicity against rat C6 cells assessed as cell viability measured after 48 hrs by MTT assay; type: functional, cell-based; settings: C6, 48 h
MCF7 = test: Cytotoxicity against human MCF7 cells assessed as cell viability measured after 48 hrs by MTT assay; type: functional, cell-based; settings: MCF7, 48 h
Outline: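 MCF7 cells grown in DMEM with 10% FBS, glutamine and pen-strep at 37 °C, 5% CO2. Seeded at 25,000 cells/well and dosed the next day at 1–100 μM for 48 h. Solvent controls included. MTT 0.5 mg/mL for 3–4 h, formazan dissolved in DMSO/EtOH, absorbance read at 570/630 nm.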

Mus musculus [3] = test: Cognitive enhancing effect in dizocilpine induced amnesia Swiss mouse model assessed as reduction in memory impairment at 1 to 10 mg/kg, ip pretreated for 10 mins followed by dizocilpine addition in presence of NE-100 measured after 20 mins by Y-maze test; type: functional, organism-based; settings: dose 1-10 mg/kg, time 30.0 min
Outline: (§1)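 Male Swiss OF-1 mice, 7–9 weeks old, n = 12–16 per group. Test drug given ip in saline 10 min before dizocilpine (0.15 mg/kg ip), which was given 20 min before the Y-maze session or passive avoidance training. NE-100 (1 mg/kg ip) was given at the same time as the test drug where used. Read-outs were Y-maze alternation and step-through latency at 24 h retention. Statistics were ANOVA with Dunnett's test, or Dunn's test for latency.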

Mus musculus [4] = test: Cognitive enhancing effect in dizocilpine induced amnesia Swiss mouse model assessed as increase in latency time at 1 to 10 mg/kg, ip pretreated for 10 mins followed by dizocilpine addition measured after 20 mins by step-through passive avoidance test; type: functional, organism-based; settings: dose 1-10 mg/kg, time 30.0 min; outline: as §1
SH-SY5Y = test: Cytotoxicity against human SH-SY5Y cells assessed as cell viability measured after 48 hrs by MTT assay; type: functional, cell-based
Outline: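 SH-SY5Y cells grown in MEM/Ham's F12 (1:1) with 10% FBS, glutamine and pen-strep at 37 °C, 5% CO2. Seeded at 25,000 cells/well and dosed the next day at 1–100 μM for 48 h. Solvent controls included. MTT 0.5 mg/mL for 3–4 h, formazan dissolved in DMSO/EtOH, absorbance read at 570/630 nm.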

Mus musculus [5] = test: Cognitive enhancing effect in dizocilpine induced amnesia Swiss mouse model assessed as reduction in memory impairment at 1 to 10 mg/kg, ip pretreated for 10 mins followed by dizocilpine addition measured after 20 mins by Y-maze test; type: functional, organism-based; settings: dose 1-10 mg/kg, time 30.0 min; outline: as §1
HepG2 = test: Cytotoxicity against human HepG2 cells assessed as cell viability measured after 48 hrs by MTT assay; type: functional, cell-based; settings: HepG2, 48 h
Outline: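 HepG2 cells grown in MEM with 10% FBS, glutamine, pen-strep and NEAA at 37 °C, 5% CO2. Seeded at 25,000 cells/well and dosed the next day at 1–100 μM for 48 h. Solvent controls (EtOH, DMSO) included. MTT 0.5 mg/mL for 3–4 h, formazan dissolved in DMSO/EtOH, absorbance read at 570/630 nm.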

Mus musculus [6] = test: Cognitive enhancing effect in dizocilpine induced amnesia Swiss mouse model assessed as increase in latency time at 1 to 10 mg/kg, ip pretreated for 10 mins followed by dizocilpine addition in presence of NE-100 measured after 20 mins by step-through passive avoidance test; type: functional, organism-based; settings: dose 1-10 mg/kg, time 30.0 min; outline: as §1
Mus musculus [7] = test: Cognitive enhancing effect in dizocilpine induced amnesia Swiss mouse model assessed as increase in latency time at 0.03 to 0.3 mg/kg, ip pretreated for 10 mins followed by dizocilpine addition measured after 20 mins by step-through passive avoidance test; type: functional, organism-based; settings: dose 0.03-0.3 mg/kg, time 30.0 min; outline: as §1
Mus musculus [8] = test: Cognitive enhancing effect in dizocilpine induced amnesia Swiss mouse model assessed as reduction in memory impairment at 0.03 to 0.3 mg/kg, ip pretreated for 10 mins followed by dizocilpine addition in presence of NE-100 measured after 20 mins by Y-maze test; type: functional, organism-based; settings: dose 0.03-0.3 mg/kg, time 30.0 min; outline: as §1
Mus musculus [9] = test: Cognitive enhancing effect in dizocilpine induced amnesia Swiss mouse model assessed as increase in latency time at 0.03 to 0.3 mg/kg, ip pretreated for 10 mins followed by dizocilpine addition in presence of NE-100 measured after 20 mins by step-through passive avoidance test; type: functional, organism-based; settings: dose 0.03-0.3 mg/kg, time 30.0 min; outline: as §1
Mus musculus [10] = test: Cognitive enhancing effect in dizocilpine induced amnesia Swiss mouse model assessed as reduction in memory impairment at 0.03 to 0.3 mg/kg, ip pretreated for 10 mins followed by dizocilpine addition measured after 20 mins by Y-maze test; type: functional, organism-based; settings: dose 0.03-0.3 mg/kg, time 30.0 min; outline: as §1

Chain of Sigma non-opioid intracellular receptor 1 (Q60492 whole entry): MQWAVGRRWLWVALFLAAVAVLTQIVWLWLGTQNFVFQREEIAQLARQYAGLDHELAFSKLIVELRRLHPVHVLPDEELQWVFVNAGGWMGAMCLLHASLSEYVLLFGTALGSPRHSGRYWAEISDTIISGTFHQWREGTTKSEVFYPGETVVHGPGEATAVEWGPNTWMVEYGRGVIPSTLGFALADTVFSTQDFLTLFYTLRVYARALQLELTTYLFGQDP

SMILES	Ki [1]	Ki [2]	EC50 (C6)	other results
C[C@@H]1CCC[C@H](C)N1CCOc1ccc(Cl)cc1	116 nM	59.4 nM	–	–
CC1CCN([C@@H](C)COc2ccc(Cl)cc2)CC1	186 nM	0.34 nM	–	–
C[C@@H]1CCCCN1CCOc1ccc(Cl)cc1	77.8 nM	20.6 nM	–	–
COc1ccc(OCCN2CCCC[C@@H]2C)cc1	175 nM	43.4 nM	–	–
C[C@H]1CCCCN1CCOc1ccc(Cl)cc1	69.8 nM	16.6 nM	–	–
COc1ccc(OC[C@H](C)N2CCC(C)CC2)cc1	723 nM	1.49 nM	–	–
COc1ccc(OCCN2CCC(C)CC2)cc1	170 nM	0.89 nM	> 100000 nM	EC50 (MCF7): > 100000 nM; Activity (Mus musculus [3]): inactive; Activity (Mus musculus [4]): Active; EC50 (SH-SY5Y): > 100000 nM; Activity (Mus musculus [5]): Active; EC50 (HepG2): > 100000 nM; Activity (Mus musculus [6]): inactive
C[C@@H]1CCC[C@H](C)N1CCCOc1ccc(Cl)cc1	17.2 nM	4.43 nM	–	–
COc1ccc(OCCN2CCCC[C@H]2C)cc1	300 nM	35.9 nM	–	–
COc1ccc(OCCN2[C@H](C)CCC[C@@H]2C)cc1	636 nM	379 nM	–	–

More lines, in order of falling Ki [1], values ahead:

Ki [1]	Ki [2]	SMILES	EC50 (C6)	other results
809 nM	> 5000 nM	COc1ccc(OCCN2C(C)(C)CCCC2(C)C)cc1	> 100000 nM	–
411 nM	> 5000 nM	CC1(C)CCCC(C)(C)N1CCOc1ccc(Cl)cc1	> 100000 nM	–
239 nM	–	CC1CCN(CCOc2ccc(Cl)cc2)CC1	> 100000 nM	Activity (Mus musculus [7]): Active; EC50 (MCF7): > 100000 nM; Activity (Mus musculus [8]): inactive; EC50 (SH-SY5Y): > 100000 nM; Activity (Mus musculus [9]): inactive; Activity (Mus musculus [10]): Active; EC50 (HepG2): > 100000 nM
187 nM	1.16 nM	COc1ccc(OC[C@@H](C)N2CCC(C)CC2)cc1	> 100000 nM	–
52.5 nM	23.5 nM	COc1ccc(OCCCN2[C@H](C)CCC[C@@H]2C)cc1	–	–
52.3 nM	1.18 nM	CC1CCN([C@H](C)COc2ccc(Cl)cc2)CC1	> 100000 nM	–
